Test results taken from ChEMBL document CHEMBL3108716, “Anti-inflammatory and chondroprotective activity of (+)-α-pinene: structural and enantiomeric selectivity” (2014).
The source made the active and inactive calls. The calls are words filed in the database; no cut-off is given here.

How the values were obtained:
[1] = Antiinflammatory activity against human primary chondrocytes assessed as inhibition of IL-1beta-induced NO production at 200 ug/ml after 30 mins by Griess method relative to IL-1beta treated control; values are per cent of control; conditions: 0.5 h
[2] = biological target: T1, c-Jun N-terminal kinase, JNK (Homo sapiens) (UniProt P45983+P53779+P45984); assay: Inhibition of JNK activation in human primary chondrocytes assessed as reduction of IL-1beta-induced MMP13 mRNA expression at 200 ug/ml by quantitative RT-PCR analysis relative to IL-1beta treated control; type: cell-based
In short: (§1)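 Serum-starved primary human chondrocytes exposed 12 h to IL-1β 10 ng/mL with or without 200 μg/mL compound, the compound added 30 min before the stimulus. MMP-1 and MMP-13 mRNA quantified by RT-PCR and expressed versus IL-1β-treated cells. Mean ± SEM of at least four independent experiments; paired t test.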

[3] = biological target: T1, c-Jun N-terminal kinase, JNK (Homo sapiens); assay: Inhibition of JNK activation in human primary chondrocytes assessed as reduction of IL-1beta-induced MMP1 mRNA expression at 200 ug/ml by quantitative RT-PCR analysis relative to IL-1beta treated control; type: cell-based
In short: as §1

[4] = species: Homo sapiens; assay: Inhibition of NFkappaB activation in human primary chondrocytes assessed as reduction of IL-1beta-induced MMP13 mRNA expression at 200 ug/ml by quantitative RT-PCR analysis relative to IL-1beta treated control; type: cell-based
In short: as §1

[5] = species: Homo sapiens; assay: Inhibition of NFkappaB activation in human primary chondrocytes assessed as reduction of IL-1beta-induced MMP1 mRNA expression at 200 ug/ml by quantitative RT-PCR analysis relative to IL-1beta treated control; type: cell-based
In short: as §1

[6] = biological target: T1, c-Jun N-terminal kinase, JNK (Homo sapiens); assay: Inhibition of IL-1beta-induced JNK phosphorylation in human primary chondrocytes at 200 ug/ml by Western blotting analysis relative to IL-1beta treated control; type: cell-based; conditions: values are per cent of control
[7] = system: C28/I2; assay: Inhibition of NFkappaB activation in human C28/I2 cells assessed as reduction of IL-1beta-induced protein-DNA complex formation at 200 ug/ml after 30 mins by ELISA relative to IL-1beta treated control; type: cell-based
In short: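 C28/I2 cells pretreated 30 min ± 200 μg/mL compound, then IL-1β 10 ng/mL for 30 min. Nuclear extracts incubated with biotinylated NF-κB consensus oligonucleotide in a colorimetric ELISA-type binding assay; absorbance taken as amount of active NF-κB–DNA complexes. Specificity checked with 10-fold molar excess of unlabeled wild-type or mutant oligonucleotide. Mean ± SEM, four experiments.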

[8] = species: Homo sapiens; assay: Antiinflammatory activity against human primary chondrocytes assessed as inhibition of IL-1beta-induced iNOS mRNA expression after 30 mins by Western blotting analysis relative to IL-1beta treated control; type: functional
[9] = species: Homo sapiens; assay: Antiinflammatory activity against human primary chondrocytes assessed as inhibition of IL-1beta-induced NO production after 30 mins by Griess method; type: functional
[10] = Chondroprotective activity in human primary chondrocytes assessed as effect on IL-1beta-induced collagen2/1 mRNA expression at 200 ug/ml by quantitative RT-PCR analysis relative to IL-1beta treated control; type: functional
In short: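 Primary human chondrocytes treated 24 h with IL-1β 10 ng/mL with or without 200 μg/mL compound after a 30 min pretreatment; TIMP-1, collagen I and collagen II mRNA measured by RT-PCR relative to IL-1β-only cells. The collagen II/collagen I mRNA ratio served as a differentiation index. Mean ± SEM of ≥4 independent experiments; paired t test.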

[11] = biological target: MAP kinase p38 (Homo sapiens) (UniProt O15264+Q15759+Q16539+P53778); assay: Inhibition of IL-1beta-induced p38 MAPK phosphorylation in human primary chondrocytes at 200 ug/ml by Western blotting analysis relative to IL-1beta treated control; type: cell-based
[12] = Antiinflammatory activity against human primary chondrocytes assessed as IL-1beta-induced iNOS protein expression level after 30 mins by Western blotting analysis relative to IL-1beta treated control
[13] = system: C28/I2; assay: Inhibition of NFkappaB activation in human C28/I2 cells assessed as reduction of IL-1beta-induced IkappaBalpha phosphorylation at 200 ug/ml after 30 mins by Western blotting analysis relative to IL-1beta treated control; values are per cent of control
[14] = species: Homo sapiens; assay: Antiinflammatory activity against human primary chondrocytes assessed as inhibition of IL-1beta-induced NO production at 10 to 25 ug/ml after 30 mins by Griess method; type: functional
[15] = species: Homo sapiens; assay: Antiinflammatory activity against human primary chondrocytes assessed as inhibition of IL-1beta-induced iNOS protein expression level after 30 mins by Western blotting analysis relative to IL-1beta treated control; type: functional
In short: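 Serum-starved primary human chondrocytes pretreated 30 min with compound in DMSO (≤0.1% final), then IL-1β 10 ng/mL for 24 h. Total extracts immunoblotted with mouse monoclonal anti-human iNOS and detected by chemifluorescence. Band intensity normalized to β-tubulin or actin and expressed relative to IL-1β alone. Mean ± SEM, ≥4 independent experiments; paired t test.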

## C=C1CCC2CC1C2(C)C (racemic) [BETA-PINENE]
[1]
  level, % of control at 200 µg/mL: 76.8%

## CC1=CC[C@@H]2C[C@H]1C2(C)C [1R-(+)-ALPHA-PINENE]
[2]
  inhibition: Active
[3]
  inhibition: Active
[4]
  inhibition: Active
[5]
  inhibition: Active
[6]
  response, % of control: 51.3%
[7]
  inhibition: Active
[8]
  inhibition: Active
[9]
  inhibition: Dose-dependent effect
[10]
  fold change (FC): 2.6
[11]
  inhibition: inactive
[12]
  Activity: 24.4%
[1]
  level, % of control at 200 µg/mL: 31.5%
[13]
  level, % of control: 33.6%

## CC1=CCC2CC1C2(C)C (racemic) [ALPHA-PINENE]
[1]
  level, % of control at 200 µg/mL: 40.6%

## C=C1C(O)CC2CC1C2(C)C (configuration not stated)
[14]
  inhibition: inactive

## CC1(C)[C@@H]2CC=C(C=O)[C@H]1C2
[14]
  inhibition: inactive

## CC1(C)C2CC=C(CO)C1C2 (configuration not stated)
[14]
  inhibition: inactive

## CC1=CC[C@H]2C[C@@H]1C2(C)C
[6]
  response, % of control: 65.8%
[15]
  inhibition: Active
[11]
  inhibition: inactive
[1]
  level, % of control at 200 µg/mL: 58.1%
[13]
  level, % of control: 58.4%

## CC1=C[C@@H](O)[C@@H]2C[C@@H]1C2(C)C
[14]
  inhibition: inactive

## C[C@H]1CC[C@H]2C[C@@H]1C2(C)C
[15]
  inhibition: Active
[14]
  inhibition: inactive

## CC1(C)[C@H]2CC[C@@H](CO)[C@H]1C2
[14]
  inhibition: inactive
